ChEMBL document CHEMBL3860041, “Synthesis, biological evaluation and molecular modeling study of some new methoxylated 2-benzylthio-quinazoline-4(3H)-ones as nonclassical antifolates” (Bioorg Med Chem Lett, 2016)

Legend:
Dihydrofolate reductase = biological target: T1, Dihydrofolate reductase (Bos taurus, UniProt P00376); assay: Inhibition of bovine liver DHFR preincubated for 2 mins followed by addition of FH2 as substrate and NADPH
T1 sequence (P00376 whole entry): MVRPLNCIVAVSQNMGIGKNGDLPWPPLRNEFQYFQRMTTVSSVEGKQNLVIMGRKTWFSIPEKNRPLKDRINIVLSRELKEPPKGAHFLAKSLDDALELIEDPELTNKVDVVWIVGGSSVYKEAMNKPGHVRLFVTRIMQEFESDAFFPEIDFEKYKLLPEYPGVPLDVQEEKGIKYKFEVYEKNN

[1] = Growth inhibition of human SR cells at 10 uM after 48 hrs by SRB assay relative to control; type: functional; conditions: read-out: GI
How it was run: (§1)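 Primary screen across the full NCI 60 human tumour cell line panel, which covers nine tumour subpanels. A single dose of 10 μM was applied to each line, and growth was recorded for each cell line.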

[2] = Growth inhibition of human HOP62 cells at 10 uM after 48 hrs by SRB assay relative to control; type: functional; conditions: HOP-62, 48 h, read-out: GI
How it was run: (§2)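 NCI 60-cell-line panel, nine tumor subpanels; compounds tested at a single dose of 10 μM in the primary screen.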

[3] = Growth inhibition of human HOP92 cells at 10 uM after 48 hrs by SRB assay relative to control; type: functional; conditions: HOP-92, 48 h, read-out: GI; how it was run: as §2
[4] = Growth inhibition of human NCI-H23 cells at 10 uM after 48 hrs by SRB assay relative to control; type: functional; conditions: NCI-H23, 48 h, read-out: GI; how it was run: as §2
[5] = Growth inhibition of human NCI-H522 cells at 10 uM after 48 hrs by SRB assay relative to control; type: functional; conditions: NCI-H522, 48 h, read-out: GI; how it was run: as §2
[6] = Growth inhibition of human KM12 cells at 10 uM after 48 hrs by SRB assay relative to control; type: functional; conditions: KM12, 48 h, read-out: GI; how it was run: as §2
[7] = Growth inhibition of human SW620 cells at 10 uM after 48 hrs by SRB assay relative to control; type: functional; conditions: SW-620, 48 h, read-out: GI; how it was run: as §1
[8] = Growth inhibition of human SF268 cells at 10 uM after 48 hrs by SRB assay relative to control; type: functional; conditions: SF-268, 48 h, read-out: GI; how it was run: as §2
[9] = Growth inhibition of human SF295 cells at 10 uM after 48 hrs by SRB assay relative to control; type: functional; conditions: SF-295, 48 h, read-out: GI; how it was run: as §2
[10] = Growth inhibition of human SNB75 cells at 10 uM after 48 hrs by SRB assay relative to control; type: functional; conditions: SNB-75, 48 h, read-out: GI; how it was run: as §1
[11] = Growth inhibition of human M14 cells at 10 uM after 48 hrs by SRB assay relative to control; type: functional; conditions: M14, 48 h, read-out: GI; how it was run: as §2
[12] = Growth inhibition of human UACC257 cells at 10 uM after 48 hrs by SRB assay relative to control; type: functional; conditions: UACC-257, 48 h, read-out: GI; how it was run: as §1
[13] = Growth inhibition of human OVCAR3 cells at 10 uM after 48 hrs by SRB assay relative to control; type: functional; conditions: OVCAR-3, 48 h, read-out: GI; how it was run: as §2
[14] = Growth inhibition of human NCI/ADR-RES cells at 10 uM after 48 hrs by SRB assay relative to control; type: functional; conditions: read-out: GI; how it was run: as §2
[15] = Growth inhibition of human SKOV3 cells at 10 uM after 48 hrs by SRB assay relative to control; type: functional; conditions: SK-OV-3, 48 h, read-out: GI; how it was run: as §1
[16] = Growth inhibition of human A498 cells at 10 uM after 48 hrs by SRB assay relative to control; type: functional; conditions: A498, 48 h, read-out: GI; how it was run: as §2
[17] = Growth inhibition of human Caki1 cells at 10 uM after 48 hrs by SRB assay relative to control; type: functional; conditions: CAKI-1, 48 h, read-out: GI; how it was run: as §2
[18] = Growth inhibition of human RXF393 cells at 10 uM after 48 hrs by SRB assay relative to control; type: functional; conditions: RXF 393, 48 h, read-out: GI; how it was run: as §2
[19] = Growth inhibition of human PC3 cells at 10 uM after 48 hrs by SRB assay relative to control; type: functional; conditions: PC-3, 48 h, read-out: GI; how it was run: as §2
[20] = Growth inhibition of human MCF7 cells at 10 uM after 48 hrs by SRB assay relative to control; type: functional; conditions: MCF7, 48 h, read-out: GI; how it was run: as §2
[21] = Growth inhibition of human MDA-MB-231 cells at 10 uM after 48 hrs by SRB assay relative to control; type: functional; conditions: MDA-MB-231, 48 h, read-out: GI; how it was run: as §2
[22] = Growth inhibition of human BT549 cells at 10 uM after 48 hrs by SRB assay relative to control; type: functional; conditions: BT-549, 48 h, read-out: GI; how it was run: as §2
[23] = Growth inhibition of human MDA-MB-468 cells at 10 uM after 48 hrs by SRB assay relative to control; type: functional; conditions: MDA-MB-468, 48 h, read-out: GI; how it was run: as §2
[24] = Growth inhibition of human HL-60(TB) cells at 10 uM after 48 hrs by SRB assay relative to control; type: functional; conditions: HL-60, 48 h, read-out: GI
How it was run: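 NCI disease-oriented human tumour cell line screen: primary single-dose assay at 10 μM across the full 60-cell-line panel spanning nine tumour subpanels.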

Compound	IC50 (Dihydrofolate reductase) [µM]	inhibition of growth at 10 µM [1] [%]	inhibition of growth at 10 µM [2] [%]	inhibition of growth at 10 µM [3] [%]	inhibition of growth at 10 µM [4] [%]	inhibition of growth at 10 µM [5] [%]	inhibition of growth at 10 µM [6] [%]	inhibition of growth at 10 µM [7] [%]	inhibition of growth at 10 µM [8] [%]	inhibition of growth at 10 µM [9] [%]	inhibition of growth at 10 µM [10] [%]	inhibition of growth at 10 µM [11] [%]	inhibition of growth at 10 µM [12] [%]	inhibition of growth at 10 µM [13] [%]	inhibition of growth at 10 µM [14] [%]	inhibition of growth at 10 µM [15] [%]	inhibition of growth at 10 µM [16] [%]	inhibition of growth at 10 µM [17] [%]	inhibition of growth at 10 µM [18] [%]	inhibition of growth at 10 µM [19] [%]	also measured
COc1cc2nc(SCc3cc(OC)c(OC)c(OC)c3)n(-c3ccccc3OC)c(=O)c2cc1OC	0.8	76.2	< 10	34.2	20.1	< 10	45.9	23.6	30.1	26.2	37.2	23	< 10	51.8	37.1	< 10	74.6	57.1	22	38.9	inhibition of growth at 10 µM [20]: 23%; inhibition of growth at 10 µM [21]: 22.6%; inhibition of growth at 10 µM [22]: 12.5%; inhibition of growth at 10 µM [23]: 23%
COc1ccc(-n2c(SCc3cc(OC)c(OC)c(OC)c3)nc3ccc(Cl)cc3c2=O)cc1	3	< 10	< 10	42.9	20.2	16.7	18.7	< 10	15.2	16.7	< 10	< 10	11.2	< 10	10.7	< 10	49.1	33	25.9	37.7	inhibition of growth at 10 µM [24]: < 10%; inhibition of growth at 10 µM [20]: 15.6%; inhibition of growth at 10 µM [21]: 36.8%; inhibition of growth at 10 µM [22]: < 10%; inhibition of growth at 10 µM [23]: 13.4%
